The source made the active and inactive calls.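 How the source made its calls: active means EC50 of 10 µM or lower; inactive means EC50 above 10 µM.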
System: 293 cells GAL4-VP16 luciferase reporter, luminescence
Test: nonselective transcriptional activation, VP16 reporter – cell-based, luminescence, late stage, counter-screen for BRM (SMARCA2) activator project, dose response (AID 720661)
In short: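 System: 293 cells carrying GAL4-VP16 and pGL4.31 reporter / Doses: Ten-point threefold dilution series, top 91.2 µM nominal / Timing: 24 h compound treatment, 37 °C / Measured by: One-Glo luminescence / Read-out basis: EC50 from four-parameter fit of percent activation / Control set: DMSO and SAHA reference wells for normalization / Replication: each concentration tested in triplicate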

| Structure (SMILES) | EC50 |
| --- | --- |
| Cc1nc(NC(=O)c2cccc(Br)c2)sc1C | > 91.2 µM (inactive) |
| Cc1ccc(Nc2nc(-c3ccccc3)c(C)s2)cc1 | > 91.2 µM (inactive) |
| Clc1ccc(Cc2nc(-c3ccccc3)cs2)cc1 | > 91.2 µM (inactive) |
| Oc1ccccc1OCc1nc2ccccc2s1 | > 91.2 µM (inactive) |
| O=C(NCC1(c2nc(-c3ccccc3)cs2)CCOCC1)c1cccc(-c2noc(C(F)(F)F)n2)c1 | > 91.2 µM (inactive) |
| COc1ccc(-c2nc(C#N)c(NC3CC3)o2)cc1 | > 91.2 µM (inactive) |
| Cc1cc(C)c2nc(NC(=O)C(C)C)sc2c1 | > 91.2 µM (inactive) |

Reference: PubChem BioAssay AID720661 (The Scripps Research Institute Molecular Screening Center, 2013)
